MEKK3 PB1 HTS – MEKK3-MEK5 PB1 interaction, increase or decrease. actives 1.4% (n = 290,000). bead-based flow cytometry, Alexa488-MEK5 binding to MEKK3; actives lie on both sides; 0 = blocked by unlabeled MEK5, 100 = vehicle. binding response (% of control), % at 10 µM;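 active means binding response more than 3 SD above or below the average of its plate-row segment, actives on both sides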;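 further: Alexa488 bead fluorescence after subtracting the streptavidin-only scavenger bead signal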
Target sequence (Q99759 whole entry, looked up): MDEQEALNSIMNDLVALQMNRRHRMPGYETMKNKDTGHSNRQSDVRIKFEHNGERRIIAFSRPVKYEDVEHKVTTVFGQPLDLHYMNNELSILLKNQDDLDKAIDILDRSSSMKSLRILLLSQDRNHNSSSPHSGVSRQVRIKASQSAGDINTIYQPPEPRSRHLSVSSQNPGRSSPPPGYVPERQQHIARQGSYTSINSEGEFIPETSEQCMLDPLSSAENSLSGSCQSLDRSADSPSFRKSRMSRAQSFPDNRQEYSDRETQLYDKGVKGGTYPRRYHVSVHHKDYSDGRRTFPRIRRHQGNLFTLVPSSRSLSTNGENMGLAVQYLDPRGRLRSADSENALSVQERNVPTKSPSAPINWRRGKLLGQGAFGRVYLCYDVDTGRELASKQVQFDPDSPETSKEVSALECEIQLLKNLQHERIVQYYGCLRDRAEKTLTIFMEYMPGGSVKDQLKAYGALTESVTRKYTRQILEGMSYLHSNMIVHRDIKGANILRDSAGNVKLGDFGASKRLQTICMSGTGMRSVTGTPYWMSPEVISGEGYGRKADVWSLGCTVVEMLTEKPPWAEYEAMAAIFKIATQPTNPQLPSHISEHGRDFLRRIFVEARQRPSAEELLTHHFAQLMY
MEKK2mut PB1 HTS – signal of MEK5 binding to mutant human MEKK2 PB1 domain | percent response, % at 10 µM | actives 0.35% (n = 290,000) | AID 1530 | bead flow cytometry, Alexa488-MEK5 binding to MEKK2 mutant; in the data active means percent response above about 24%, passing the limit was not always enough
UBC13 polyUb – inhibitors of human UBC13 polyubiquitin chain formation; P61088; TR-FRET; inhibition, % at 20 µM; actives 0.47% (n = 330,000); AID 485273; in the data active means inhibition above about 45%, passing the limit was not always enough
MEKK2wt PB1 HTS – raises or lowers MEK5 binding to wildtype human MEKK2 PB1 domain. Q9Y2U5. bead flow cytometry, Alexa488-MEK5 binding to MEKK2 WT; actives lie on both sides. binding response (% of control), % at 10 µM. actives 1.1% (n = 290,000). AID 1531; in the data active means binding response below about 67% or above about 130%
Apaf-1 inh – blocks human Apaf-1 apoptosome activity; inhibition, % at 20 µM; reconstituted apoptosome caspase-3 activity, DEVD-Rh110 fluorescence; actives 0.71% (n = 330,000); O14727; active means inhibition of at least 40% at 20 µM;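 further: plate controls were DMSO wells for no effect and DEVD-CHO caspase inhibitor wells for full effect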
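System: reconstituted apoptosome with Apaf-1, cytochrome c, caspase-9, procaspase-3, dATP; Signal: Rh110 fluorescence intensity; Schedule: 30 min compound preincubation, 50 min activation, room temperature; Reagent: cytochrome c trigger plus (Z-DEVD)2-Rh110 caspase-3 substrate.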
PREPL inh – human PREPL enzyme inhibition; Q4J6C6; recombinant PREPL, fluorescence polarization activity-based probe; inhibition, % at 5.96 µM; actives 0.68% (n = 320,000); in the data active means inhibition above about 43%;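 further: 0% = enzyme with DMSO and 100% = wells lacking enzyme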
MEKK2wt confirm – raises or lowers MEK5 binding to wildtype human MEKK2, retest; bead flow cytometry, Alexa488-MEK5 binding to MEKK2 WT; actives lie on both sides; binding response (% of control), % at 10 µM; actives 2.4% (n = 5,900); shares compounds with MEKK3 PB1 HTS; in the data active means binding response below about 16% or above about 210%; inactive means in between
MEKK2mut-MEK5 – signal of MEK5 binding to mutant human MEKK2, retest | percent response, % at 10 µM | shares compounds with MEKK3 PB1 HTS | actives 2% (n = 5,900) | bead flow cytometry, Alexa488-MEK5 binding to MEKK2 mutant; in the data active means percent response mostly above about 71%, no sharp cut-off; inactive means mostly below about 38%;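 further: higher means compound restores mutant binding toward wildtype level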
MEKK3-MEK5 inh – MEKK3-MEK5 PB1 inhibition, single concentration confirmation. shares compounds with MEKK3 PB1 HTS. bead flow cytometry, Alexa488-MEK5 binding to MEKK3; hits give low values. binding response (% of control), % at 10 µM. actives 1.8% (n = 5,900). AID 1894;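 active means binding response below 72% of control, or above a set upper limit, though filed actives all read lower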;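 further: 100% = DMSO only wells and 0% = binding blocked by excess unlabeled MEK5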
* = called active by the depositor; nt = no result given; [ ] = remark or other dose. Hits are enriched below; roughly 3.1% of the tested compounds scored in any of these assays.

SMILES | MEKK3 PB1 HTS | MEKK2mut PB1 HTS | UBC13 polyUb | MEKK2wt PB1 HTS | Apaf-1 inh | PREPL inh | MEKK2wt confirm | MEKK2mut-MEK5 | MEKK3-MEK5 inh
COc1ccccc1CNC(=O)CCNC(=O)Cn1ccc2ccccc2c1=O | 102 | -2 | 4 | 103 | 0 | -4 | nt | nt | nt
Cc1ccc(NC(=S)N/N=C/c2ccc([N+](=O)[O-])s2)cc1 | 85 | -7 | -55 | 62*[inhibitor] | 3 | 27 | 73 | -14 | 94
Cc1ccc2nc(N(CCCN(C)C)C(=O)c3ccco3)sc2c1 | 231* | 33 | -8 | 121 | -11 | -72 | 109 | 12 | 107
Cc1ccccc1OCC(O)CNC1CCC(NCC(O)COc2ccccc2C)CC1 (centres undefined) | 111 | 76* | 38 | 219* | 19 | 27 | 207* | 70* | 111
Cc1c(NC(=O)C(C)Oc2ccc(Br)cc2)c(=O)n(-c2ccccc2)n1C (centres undefined) | nt | nt | 13 | nt | -8 | 21 | nt | nt | nt
COc1cc(C(=S)N2CCCC2)ccc1OCC(N)=O | 95 | 3 | 1 | 100 | -11 | -9 | nt | nt | nt
Oc1c(Cl)cc(Cl)cc1C1=NNC(c2ccc(Cl)cc2)C1 (centres undefined) | 102 | 1 | nt | 104 | nt | nt | nt | nt | nt
O=C(NCc1ccc(N2CCCC2=O)cc1)Nc1ccccc1 | 103 | 3 | 5 | 103 | -4 | 4 | nt | nt | nt
C#CCOCCOCCOCCNc1nc(N2CCOCC2)nc(N2CCN(C(=O)[C@H](C)n3cc(CCCN=C(N)N)nn3)CC2)n1 | 1.0*[inhibitor] | 5 | 11 | 2.0*[inhibitor] | -7 | 5 | 107 | 2 | 98
CCN(CC)c1ccc(/C=c2\sc3nnc(-c4ccccc4Cl)n3c2=O)cc1 | 84 | 22 | -312 | 44*[inhibitor] | -5 | -1 | 65 | -29 | 78
CC(=O)OCCNc1cc(N2CCN(C)CC2)c2noc3c2c1C(=O)c1ccccc1-3 | 87 | 7 | nt | 94 | nt | nt | nt | nt | nt
COc1ccc(/C=C/c2cc(C(=O)O)c3ccccc3n2)cc1 | 84 | -24 | 10 | 89 | -5 | -2 | nt | nt | nt
COc1cccc(-n2nnnc2SCC(=O)NCc2ccc3c(c2)OCO3)c1 | nt | nt | -8 | nt | 5 | -15 | nt | nt | nt
O=C(Nc1cccnc1)c1cc(F)c(F)cc1Cl | 1.0*[inhibitor] | -68 | 0 | 1.0*[inhibitor] | -3 | 8 | 109 | 3 | 96
Cc1c(NC(=O)c2ccccc2F)c(=O)n(-c2ccccc2)n1C | 23*[inhibitor] | -32 | -1 | 41*[inhibitor] | -16 | 7 | 101 | 2 | 106
Cc1ccc(S(=O)(=O)N2CCN(c3ccc4nnc(-c5ccccc5)n4n3)CC2)cc1 | 103 | -6 | nt | 101 | nt | nt | nt | nt | nt
CC[C@H](C)NC(=O)CCCCCn1c(=S)[nH]c2c([nH]c3ccc(OC)cc32)c1=O | 138* | 5 | -20 | 118 | -2 | 12 | 97 | -3 | 102
O=[N+]([O-])c1ccccc1NCCNS(=O)(=O)c1ccc(Cl)cc1 | 105 | 1 | -18 | 101 | -1 | -42 | nt | nt | nt
CCC(CC)c1nnc(NC(=O)c2cc([N+](=O)[O-])ccc2N2CCOCC2)s1 | nt | nt | 4 | nt | 8 | 18 | nt | nt | nt
CCN(CC)CCN(C(=O)c1ccc(C(=O)c2ccccc2)cc1)c1nc2c(OC)cccc2s1 | 115 | 42* | 15 | 178* | 9 | 0 | 157 | 25 | 108
O=C(O)CCC(=O)c1ccc(-c2ccccc2)cc1 | 67*[inhibitor] | 2 | -14 | 32*[inhibitor] | 12 | -1 | 102 | -7 | 99
COC(=O)N1N=C(c2ccccc2)CC1(O)C(F)(F)F (centres undefined) | 0.0*[inhibitor] | -39 | 1 | -5.0*[inhibitor] | -10 | 1 | 97 | -4 | 102

Assay outcomes (PubChem BioAssay)
